Reference: ChEMBL document CHEMBL1126803, “Stereospecific and selective 5-HT2 antagonism in a series of 5-substituted trans-1-piperazino-3-phenylindans” (J Med Chem, 1993)

How the values were obtained:
[1] = target: D(2) dopamine receptor (Rattus norvegicus, UniProt P61169); assay: Displacement of [3H]spiperone from dopamine D2 receptors in rat striatal membranes; type: cell membranes, Membrane
Method in brief: (§1)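 Radioligand displacement from rat brain membranes: 3H-ketanserin on cortical membranes (5-HT2), 3H-prazosin on whole brain membranes (alpha1), 3H-spiperone on striatal membranes (D2). Two full concentration-effect curves per compound, each with five test drug concentrations in triplicate spanning three decades. IC50 estimated from curves on a log-concentration scale. Outliers beyond 3 times the sd-ratio were discarded after extra determinations.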

[2] = target: Serotonin 2 (5-HT2) receptor (Rattus norvegicus, UniProt P30994+P08909+P14842); assay: Displacement of [3H]ketanserin from 5-hydroxytryptamine 2 receptor in rat cortical membranes; type: cell membranes, Membrane; method in brief: as §1
[3] = species on record: Rattus norvegicus; assay: Inhibition of quipazine-induced head twitches in rats after 2 hrs of pretreatment; type: functional
Method in brief: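 Test drug was given sc or po to rats 2 or 24 h before quipazine (15 µmol/kg, sc). Head twitches were counted 30-40 min after quipazine, at least four animals per dose. Counts were expressed as percent of a quipazine-only control group.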

[4] = target: T1, Adrenergic receptor alpha-1 (Rattus norvegicus, UniProt P15823+P23944+P43140); assay: Displacement of [3H]prazosin from alpha-1 adrenoceptors in whole rat brain membranes; type: cell membranes; method in brief: as §1
T1 sequence (P15823 whole entry): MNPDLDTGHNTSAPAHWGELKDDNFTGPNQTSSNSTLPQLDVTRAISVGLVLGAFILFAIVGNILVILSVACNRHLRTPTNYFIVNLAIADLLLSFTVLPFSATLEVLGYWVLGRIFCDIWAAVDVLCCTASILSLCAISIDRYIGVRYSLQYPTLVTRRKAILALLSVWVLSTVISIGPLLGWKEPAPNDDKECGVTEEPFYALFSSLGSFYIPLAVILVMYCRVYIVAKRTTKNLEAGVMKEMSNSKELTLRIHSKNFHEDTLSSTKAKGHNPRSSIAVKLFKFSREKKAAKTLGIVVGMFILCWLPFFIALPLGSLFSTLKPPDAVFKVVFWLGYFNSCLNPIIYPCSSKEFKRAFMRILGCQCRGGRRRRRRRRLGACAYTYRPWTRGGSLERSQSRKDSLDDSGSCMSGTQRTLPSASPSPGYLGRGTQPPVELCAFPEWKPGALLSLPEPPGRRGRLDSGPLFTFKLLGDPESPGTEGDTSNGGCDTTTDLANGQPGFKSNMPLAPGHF
T1 sequence (P23944 whole entry): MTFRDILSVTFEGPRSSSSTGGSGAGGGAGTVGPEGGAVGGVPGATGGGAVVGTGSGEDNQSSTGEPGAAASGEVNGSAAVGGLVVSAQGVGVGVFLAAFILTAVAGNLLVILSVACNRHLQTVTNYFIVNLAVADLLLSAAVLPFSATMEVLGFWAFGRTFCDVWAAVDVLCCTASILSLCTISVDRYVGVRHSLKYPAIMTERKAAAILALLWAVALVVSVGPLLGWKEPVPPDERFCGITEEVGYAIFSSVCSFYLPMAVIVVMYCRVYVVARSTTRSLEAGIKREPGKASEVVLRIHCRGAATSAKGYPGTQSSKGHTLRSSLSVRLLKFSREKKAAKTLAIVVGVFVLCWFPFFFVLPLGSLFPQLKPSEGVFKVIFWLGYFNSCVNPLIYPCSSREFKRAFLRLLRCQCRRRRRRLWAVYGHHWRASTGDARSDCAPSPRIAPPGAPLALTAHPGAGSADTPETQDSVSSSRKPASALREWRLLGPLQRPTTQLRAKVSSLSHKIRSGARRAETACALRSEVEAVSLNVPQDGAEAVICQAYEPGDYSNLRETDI
T1 sequence (P43140 whole entry): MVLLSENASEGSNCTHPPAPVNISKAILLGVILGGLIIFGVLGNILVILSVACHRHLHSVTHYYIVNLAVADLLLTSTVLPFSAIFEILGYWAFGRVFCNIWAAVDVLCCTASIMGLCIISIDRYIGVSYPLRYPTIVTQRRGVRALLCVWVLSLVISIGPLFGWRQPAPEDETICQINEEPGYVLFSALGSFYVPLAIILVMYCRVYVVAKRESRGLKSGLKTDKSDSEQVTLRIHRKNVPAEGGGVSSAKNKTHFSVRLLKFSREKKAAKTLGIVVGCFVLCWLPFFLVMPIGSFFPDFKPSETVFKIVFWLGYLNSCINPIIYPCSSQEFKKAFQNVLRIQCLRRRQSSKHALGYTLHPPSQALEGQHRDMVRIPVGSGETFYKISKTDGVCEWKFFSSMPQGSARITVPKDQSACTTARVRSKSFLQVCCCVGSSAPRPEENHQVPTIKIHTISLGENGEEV

[5] = Rattus norvegicus, read-out: ED50

D(2) dopamine receptor, sequence (P61169 whole entry): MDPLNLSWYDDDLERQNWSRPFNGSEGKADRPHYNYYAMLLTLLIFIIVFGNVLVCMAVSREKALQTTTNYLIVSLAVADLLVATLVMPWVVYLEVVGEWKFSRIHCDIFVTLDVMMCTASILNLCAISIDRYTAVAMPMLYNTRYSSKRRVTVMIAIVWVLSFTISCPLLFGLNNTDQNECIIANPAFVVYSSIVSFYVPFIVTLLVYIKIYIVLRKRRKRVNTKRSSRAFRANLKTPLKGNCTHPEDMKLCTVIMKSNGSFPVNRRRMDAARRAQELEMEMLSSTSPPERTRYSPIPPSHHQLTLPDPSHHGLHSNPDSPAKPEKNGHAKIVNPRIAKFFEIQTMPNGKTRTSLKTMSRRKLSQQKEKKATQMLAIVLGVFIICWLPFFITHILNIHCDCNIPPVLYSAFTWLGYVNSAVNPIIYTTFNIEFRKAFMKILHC

Row | SMILES | IC50 [1] [nM] | IC50 [2] [nM] | IC50 [4] [nM] | ED50 [3, 5] [µmol/kg] | ED50 [3] [µM/kg]
1 | CN1CCN(CCN2CCN(C3CC(c4ccc(F)cc4)c4cc(Cl)ccc43)CC2)C1=O.O=C(O)/C=C\C(=O)O (stereo not drawn) |  | 2.8 | 600 | 0.093 | 
2 | CC(C)N1CCN(CCN2CCN(C3CC(c4cccc(F)c4)c4cc(Cl)ccc43)CC2)C1=O.O=C(O)/C=C\C(=O)O (stereo not drawn) |  | 26 | 970 |  | 
3 | Cl.Cl.O=C1CCCN1CCN1CCN(C2CC(c3ccc(F)cc3)c3cc(Cl)ccc32)CC1 (stereo not drawn) | 500 | 10 | 370 | 2.7 | 
4 | CC(C)N1CCN(CCN2CCN(C3CC(c4ccc(F)cc4)c4cc(Br)ccc43)CC2)C1=O.O=C(O)/C=C\C(=O)O.O=C(O)/C=C\C(=O)O (stereo not drawn) |  | 6.4 | 270 | 0.098 | 
5 | CC(C)N1CCN(CCN2CCN(C3CC(c4ccc(F)cc4)c4cc(Cl)ccc43)CC2)C1=O.O=C(O)/C=C\C(=O)O.O=C(O)/C=C\C(=O)O (stereo in doubt; 20) |  | 3.9 | 260 |  | 0.06
6 | O=C1NCCN1CCN1CCN(C2CC(c3ccc(F)cc3)c3cc(Cl)ccc32)CC1 (stereo not drawn) |  | 2.9 | 200 | 0.34 | 
7 | Cl.Cl.OCCN1CCN(C2CC(c3ccc(F)cc3)c3cc(F)ccc32)CC1 (stereo in doubt; (-)-13) | 22000 | 500 | 1100 |  | >2.8
8 | Cl.Cl.O=C1OCCN1CCN1CCN(C2CC(c3ccc(F)cc3)c3cc(Cl)ccc32)CC1 (stereo not drawn) | 550 | 23 | 140 | 2 | 
9 | CC(C)N1CCN(CCN2CCN(C3CC(c4ccccc4F)c4cc(Cl)ccc43)CC2)C1=O.O=C(O)/C=C\C(=O)O.O=C(O)/C=C\C(=O)O (stereo not drawn) |  | 3.5 | 670 | 2.1 | 
10 | Cl.Cl.OCCN1CCN(C2CC(c3ccc(F)cc3)c3cc(F)ccc32)CC1 (single isomer, unassigned; (+)) | 330 | 12 | 72 |  | 0.33
11 | O=C(O)/C=C\C(=O)O.O=C(O)/C=C\C(=O)O.O=C1N(CCO)CCN1CCN1CCN(C2CC(c3ccc(F)cc3)c3cc(Cl)ccc32)CC1 (stereo not drawn) |  | 6.1 | 710 | 1.1 | 
12 | Cc1ccc2c(c1)C(c1ccc(F)cc1)CC2N1CCN(CCO)CC1.O=C(O)/C=C\C(=O)O.O=C(O)/C=C\C(=O)O (stereo not drawn) | 1100 | 12 | 270 | > 2.1 | 
13 | O=C(O)/C=C\C(=O)O.O=C(O)/C=C\C(=O)O.O=C1NCCCN1CCN1CCN(C2CC(c3ccc(F)cc3)c3cc(Cl)ccc32)CC1 (stereo in doubt; (+)-41) | 1700 | 120 |  |  | 
14 | OCCN1CCN(C2CC(c3ccc(F)cc3)c3cc(F)ccc32)CC1 (stereo not drawn) | 1100 | 21 | 150 |  | 0.35
15 | Cl.Cl.Fc1ccc(C2CC(N3CCN(CCN4CCCNC4=S)CC3)c3ccc(Cl)cc32)cc1 (stereo in doubt; (+)-39) | 490 | 21 | 350 |  | 

Now from value to molecule, other results behind:

Row | IC50 [1] [nM] | IC50 [2] [nM] | IC50 [4] [nM] | SMILES | ED50 [3, 5] [µmol/kg] | ED50 [3] [µM/kg]
16 | 2900 | 42 |  | Cl.Cl.Fc1ccc(C2CC(N3CCN(CCN4CCCNC4=S)CC3)c3ccc(F)cc32)cc1 (racemic) |  | 
17 |  | 44 | 310 | O=C(O)/C=C\C(=O)O.O=C(O)/C=C\C(=O)O.O=C1N(CCN2CCN(C3CC(c4ccc(F)cc4)c4cc(Cl)ccc43)CC2)CCN1c1ccccc1 (stereo not drawn) | > 6.7 | 
18 |  | 2.6 | 240 | CCN1CCN(CCN2CCN(C3CC(c4ccc(F)cc4)c4cc(Cl)ccc43)CC2)C1=O.O=C(O)/C=C\C(=O)O.O=C(O)/C=C\C(=O)O (stereo not drawn) | 0.042 | 
19 | 220 | 1.7 | 110 | Fc1ccc(C2CC(N3CCN(CCN4CCCN=C4S)CC3)c3ccc(F)cc32)cc1.O=C(O)/C=C\C(=O)O.O=C(O)/C=C\C(=O)O (stereo not drawn) | 0.039 | 
20 |  | 11 | 60 | Cc1ccc(C2CC(N3CCN(CCN4CCN(C(C)C)C4=O)CC3)c3ccc(Cl)cc32)cc1.O=C(O)/C=C\C(=O)O (stereo not drawn) | > 3.5 | 
21 | 220 | 40 | 30 | OCCN1CCN(C2CC(c3ccc(F)cc3)c3c(Cl)cccc32)CC1 (stereo not drawn) | 0.82 | 
22 |  | 3.7 | 370 | CC(C)N1CCN(CCN2CCN(C3CC(c4ccc(F)cc4)c4cc(C(F)(F)F)ccc43)CC2)C1=O.O=C(O)/C=C\C(=O)O.O=C(O)/C=C\C(=O)O (stereo not drawn) | 0.13 | 
23 | 4000 | 57 |  | O=C(O)/C=C\C(=O)O.O=C(O)/C=C\C(=O)O.O=C1NCCCN1CCN1CCN(C2CC(c3ccc(F)cc3)c3cc(F)ccc32)CC1 (single isomer, unassigned; (-)) |  | 
24 | 6300 | 230 | 2500 | Cl.Cl.OCCN1CCN(C2CC(c3ccc(F)cc3)c3cc(Cl)ccc32)CC1 (single isomer, unassigned; (+)) |  | >2.8
25 | 65 | 19 | 24 | Cc1nc2sccn2c(=O)c1CCN1CCN(C2CC(c3ccc(F)cc3)c3cc(Cl)ccc32)CC1.O=C(O)/C=C\C(=O)O.O=C(O)/C=C\C(=O)O (stereo not drawn) | 1.9 | 
26 | 93 | 3.8 | 78 | O=C(O)/C=C\C(=O)O.O=C(O)/C=C\C(=O)O.O=c1[nH]c2ccccc2c(=O)n1CCN1CCN(C2CC(c3ccc(F)cc3)c3cc(Cl)ccc32)CC1 (stereo not drawn) | > 3.3 | 
27 | 370 | 11 | 210 | Cl.Cl.OCCN1CCN(C2CC(c3ccc(F)cc3)c3cc(Cl)ccc32)CC1 (single isomer, unassigned; (-)) |  | 0.86
28 |  | 4 | 250 | CSc1ccc2c(c1)C(c1ccc(F)cc1)CC2N1CCN(CCN2CCN(C(C)C)C2=O)CC1 (stereo not drawn) | > 3.4 | 
29 |  | 9.9 | 510 | CC(C)N1CCN(CCN2CCN(C3CC(c4ccccc4)c4cc(Cl)ccc43)CC2)C1=O.O=C(O)/C=C\C(=O)O.O=C(O)/C=C\C(=O)O (stereo not drawn) | 1 | 
30 |  | 25 | 230 | Cl.Cl.OCCN1CCN(C2CC(c3ccc(F)cc3)c3cc(Cl)ccc32)CC1 (stereo in doubt; 10) |  | 0.23
31 |  | 15 | 180 | CC(C)N1CCN(CCN2CCN(C3CC(c4ccc(Cl)cc4)c4cc(Cl)ccc43)CC2)C1=O.O=C(O)/C=C\C(=O)O (stereo not drawn) | 2.9 | 
32 | 450 | 3 | 120 | Cc1ccc2c(c1)C(c1ccc(F)cc1)CC2N1CCN(CCN2CCN(C(C)C)C2=O)CC1.O=C(O)/C=C\C(=O)O.O=C(O)/C=C\C(=O)O (stereo not drawn) | 0.2 | 
33 |  | 8.9 | 380 | O=C(O)/C=C\C(=O)O.O=C(O)/C=C\C(=O)O.OCCN1CCN(C2CC(c3ccc(F)cc3)c3cc(C(F)(F)F)ccc32)CC1 (stereo not drawn) | 1 | 
